Assays:
[1] = target: T1, Very long chain fatty acid elongase 3 (Homo sapiens, UniProt Q9HB03); assay: Inhibition of human ELOVL3 expressed in african green monkey COS7 cells assessed as stearoyl-CoA elongation; type: cell-based, COS-7
T1 sequence (Q9HB03 whole entry): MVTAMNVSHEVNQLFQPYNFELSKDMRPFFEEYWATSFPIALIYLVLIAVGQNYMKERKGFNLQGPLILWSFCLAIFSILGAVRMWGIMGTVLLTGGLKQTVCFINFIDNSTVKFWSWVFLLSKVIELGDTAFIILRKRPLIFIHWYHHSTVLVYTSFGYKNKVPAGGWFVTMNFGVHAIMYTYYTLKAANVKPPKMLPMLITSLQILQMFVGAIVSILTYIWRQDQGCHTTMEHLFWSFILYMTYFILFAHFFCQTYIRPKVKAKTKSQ
Outline: (§1)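 IC50 against each ELOVL subtype, each with its own fatty acyl-CoA substrate. Human ELOVL6 used palmitoyl-CoA elongation. Radioactive ELOVL6 products were detected with recombinant histidine-tagged ACBP as a probe. Values are mean ± SE, n ≥ 3.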

[2] = target: T2, Very long chain fatty acid elongase 6 (Homo sapiens, UniProt Q9H5J4); assay: Inhibition of human ELOVL6 expressed in african green monkey COS7 cells assessed as palmitoyl-CoA elongation; type: cell-based, COS-7; outline: as §1
T2 sequence (Q9H5J4 whole entry): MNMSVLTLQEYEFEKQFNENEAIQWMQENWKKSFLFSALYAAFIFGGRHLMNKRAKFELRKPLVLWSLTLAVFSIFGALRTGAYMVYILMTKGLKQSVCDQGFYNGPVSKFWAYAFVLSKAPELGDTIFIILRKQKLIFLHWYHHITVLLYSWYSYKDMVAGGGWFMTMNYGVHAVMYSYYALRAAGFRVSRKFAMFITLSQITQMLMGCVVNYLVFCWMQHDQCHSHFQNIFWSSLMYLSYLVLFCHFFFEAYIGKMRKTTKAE

[3] = target: T3, Very long chain fatty acid elongase 1 (Homo sapiens, UniProt Q9BW60); assay: Inhibition of human ELOVL1 expressed in african green monkey COS7 cells; type: cell-based, COS-7; outline: as §1
T3 sequence (Q9BW60 whole entry): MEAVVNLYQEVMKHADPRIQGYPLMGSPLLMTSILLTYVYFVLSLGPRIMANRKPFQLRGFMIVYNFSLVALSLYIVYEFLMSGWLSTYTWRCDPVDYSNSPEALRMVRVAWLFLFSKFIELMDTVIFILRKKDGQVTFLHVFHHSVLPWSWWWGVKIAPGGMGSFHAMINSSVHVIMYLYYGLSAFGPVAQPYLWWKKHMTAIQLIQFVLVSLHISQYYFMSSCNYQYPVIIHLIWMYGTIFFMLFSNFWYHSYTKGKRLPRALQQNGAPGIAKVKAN

[4] = Plasma concentration in mouse at 1 mg/kg, po after 2 hrs; type: ADME, organism-based; parameters: dose 1 mg/kg, route oral
Outline: (§2)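 Compound was given orally at 1 mg/kg to mice. Plasma levels were sampled at 2, 4, 8 and 24 h. Values are the mean of n = 3 animals.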

[5] = Drug level in mouse liver at 10 mg/kg, po after 2 hrs; type: ADME, organism-based; parameters: dose 10 mg/kg, route oral; details: read-out: Drug uptake
[6] = Plasma concentration in mouse at 1 mg/kg, po after 24 hrs; type: ADME, organism-based; parameters: dose 1 mg/kg, route oral; outline: as §2
[7] = Plasma concentration in mouse at 10 mg/kg, po after 2 hrs; type: ADME, organism-based; parameters: dose 10 mg/kg, route oral
[8] = target: T4, Very long chain fatty acid elongase 2 (Homo sapiens, UniProt Q9NXB9); assay: Inhibition of human ELOVL2 expressed in african green monkey COS7 cells; type: cell-based, COS-7; outline: as §1
T4 sequence (Q9NXB9 whole entry): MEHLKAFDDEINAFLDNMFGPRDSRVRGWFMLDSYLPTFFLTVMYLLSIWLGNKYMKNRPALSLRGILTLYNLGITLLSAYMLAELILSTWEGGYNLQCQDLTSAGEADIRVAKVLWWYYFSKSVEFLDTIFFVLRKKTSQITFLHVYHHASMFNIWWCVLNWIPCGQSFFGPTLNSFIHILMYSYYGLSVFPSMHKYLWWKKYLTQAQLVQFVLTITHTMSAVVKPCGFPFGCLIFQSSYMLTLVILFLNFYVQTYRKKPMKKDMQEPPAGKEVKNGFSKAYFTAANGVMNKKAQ

Mus musculus = assay: Inhibition of ELOVL6 activity in po dosed C57BL/6J mouse liver assessed as […] administered 1 hr before [1-14C]palmitic acid measured after 2 hrs; type: functional, organism-based
[9] = Plasma concentration in mouse at 1 mg/kg, po after 4 hrs; type: ADME, organism-based; parameters: dose 1 mg/kg, route oral; outline: as §2
[10] = target: T5, Very long chain fatty acid elongase 6 (Mus musculus, UniProt Q920L5); assay: Inhibition of mouse ELOVL6 expressed in african green monkey COS7 cells; type: cell-based, COS-7; outline: as §1
T5 sequence (Q920L5 whole entry): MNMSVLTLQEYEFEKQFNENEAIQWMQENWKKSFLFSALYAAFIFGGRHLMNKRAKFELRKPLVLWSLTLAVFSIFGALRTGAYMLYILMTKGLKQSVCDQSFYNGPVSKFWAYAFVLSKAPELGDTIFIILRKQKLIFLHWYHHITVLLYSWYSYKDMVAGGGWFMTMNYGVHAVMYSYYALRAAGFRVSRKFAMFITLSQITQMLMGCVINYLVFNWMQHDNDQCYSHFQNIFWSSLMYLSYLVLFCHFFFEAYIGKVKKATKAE

[11] = target: T6, Very long chain fatty acid elongase 3 (Mus musculus, UniProt O35949); assay: Inhibition of mouse ELOVL3 expressed in african green monkey COS7 cells; type: cell-based, COS-7; outline: as §1
T6 sequence (O35949 whole entry): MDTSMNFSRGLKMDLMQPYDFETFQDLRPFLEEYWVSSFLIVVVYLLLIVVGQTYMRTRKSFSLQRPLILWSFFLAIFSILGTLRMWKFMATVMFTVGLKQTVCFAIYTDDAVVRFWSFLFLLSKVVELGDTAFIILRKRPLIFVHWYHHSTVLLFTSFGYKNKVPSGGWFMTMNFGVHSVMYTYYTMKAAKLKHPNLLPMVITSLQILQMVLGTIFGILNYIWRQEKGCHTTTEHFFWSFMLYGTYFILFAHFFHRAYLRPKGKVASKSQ

[12] = Plasma concentration in mouse at 1 mg/kg, po after 8 hrs; type: ADME, organism-based; parameters: dose 1 mg/kg, route oral; outline: as §2
[13] = target: T7, Very long chain fatty acid elongase 5 (Homo sapiens, UniProt Q9NYP7); assay: Inhibition of human ELOVL5 expressed in african green monkey COS7 cells; type: cell-based, COS-7; outline: as §1
T7 sequence (Q9NYP7 whole entry): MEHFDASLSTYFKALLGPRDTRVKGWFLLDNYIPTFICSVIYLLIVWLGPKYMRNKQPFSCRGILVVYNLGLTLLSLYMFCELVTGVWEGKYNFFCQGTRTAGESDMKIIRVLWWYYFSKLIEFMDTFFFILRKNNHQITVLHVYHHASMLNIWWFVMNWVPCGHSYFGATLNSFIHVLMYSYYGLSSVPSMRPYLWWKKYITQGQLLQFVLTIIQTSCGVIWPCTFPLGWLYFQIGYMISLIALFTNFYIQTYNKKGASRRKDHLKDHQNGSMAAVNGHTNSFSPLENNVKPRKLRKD

IC50 [1] [nM]	IC50 [2] [nM]	SMILES	further results
375		Cc1ccc(-n2[nH]c(C)c(C3(C(F)(F)F)C(=O)N(c4ccccc4)C4=C3C(=O)CC(C)(C)C4)c2=O)cc1 (stereo unspecified)	
	123	Cc1[nH]n(-c2ccccc2)c(=O)c1C1(C(F)(F)F)C(=O)N(c2ccccc2)C2=C1C(=O)CC1(CCC1)C2 (stereo unspecified)	
	> 10000	Cc1[nH]n(C2CCCCC2)c(=O)c1C1(C(F)(F)F)C(=O)N(c2ccccc2)C2=C1C(=O)CC(C)(C)C2 (stereo unspecified)	
	6260	Cc1[nH]n(-c2ccccc2)c(=O)c1C1(C(F)(F)F)C(=O)N(c2ccccc2)C2=C1C(=O)CC(c1ccccc1)C2 (stereo unspecified)	
1100		Cc1[nH]n(-c2ccc(C#N)cc2)c(=O)c1C1(C(F)(F)F)C(=O)N(c2ccccc2)C2=C1C(=O)CC(C)(C)C2 (stereo unspecified)	
337		Cc1[nH]n(-c2ccc(OC(F)(F)F)cc2)c(=O)c1C1(C(F)(F)F)C(=O)N(c2ccccc2)C2=C1C(=O)CC(C)(C)C2 (stereo unspecified)	IC50 [3]: > 10000 nM; concentration at 2 h [4]: 3.4 µM; concentration at 2 h [5]: 50 µM; concentration at 24 h [6]: 0.4 µM; concentration at 2 h [7]: 30 µM; IC50 [8]: > 10000 nM; Activity (Mus musculus): Dose-dependent effect; concentration at 4 h [9]: 2.8 µM; IC50 [10]: 31 nM; IC50 [11]: 194 nM; concentration at 8 h [12]: 1.4 µM; IC50 [13]: > 10000 nM
59		Cc1[nH]n(-c2ccc(C(C)C)cc2)c(=O)c1C1(C(F)(F)F)C(=O)N(c2ccccc2)C2=C1C(=O)CC(C)(C)C2 (stereo unspecified)	
	> 10000	Cc1[nH]n(C(C)C)c(=O)c1C1(C(F)(F)F)C(=O)N(c2ccccc2)C2=C1C(=O)CC(C)(C)C2 (stereo unspecified)	
503		COc1ccc(-n2[nH]c(C)c(C3(C(F)(F)F)C(=O)N(c4ccccc4)C4=C3C(=O)CC(C)(C)C4)c2=O)cc1 (stereo unspecified)	
	4500	Cc1[nH]n(-c2ccccc2)c(=O)c1C1(C(F)(F)F)C(=O)N(c2ccccc2)C2=C1C(=O)CCC2 (stereo unspecified)	
	2020	Cc1[nH]n(C)c(=O)c1C1(C(F)(F)F)C(=O)N(c2ccccc2)C2=C1C(=O)CC(C)(C)C2 (stereo unspecified)	
	> 10000	CC(C)c1[nH]n(-c2ccccc2)c(=O)c1C1(C(F)(F)F)C(=O)N(c2ccccc2)C2=C1C(=O)CC(C)(C)C2 (stereo unspecified)	
	704	Cc1[nH]n(-c2ccccc2)c(=O)c1C1(C(F)(F)F)C(=O)N(c2ccccc2)C2=C1C(=O)CC(C)C2 (stereo unspecified)	
221		Cc1[nH]n(-c2ccc(Cl)cc2)c(=O)c1C1(C(F)(F)F)C(=O)N(c2ccccc2)C2=C1C(=O)CC(C)(C)C2 (stereo unspecified)	

— ChEMBL document CHEMBL1138496, “Synthesis and evaluation of a novel indoledione class of long chain fatty acid elongase 6 (ELOVL6) inhibitors” (J Med Chem, 2009)
